For assay [1], the target named is T1, Angiotensin-converting enzyme (Homo sapiens, UniProt P12821). As to the kind of experiment: Inhibitory concentration was evaluated by inhibiting 50% of Angiotensin I Converting Enzyme activity using 50 uM N-Cbz-Phe-His-Leu as substrate. A digest of the protocol: (§1)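 Recombinant human ACE preincubated 15 min at 37 °C with various inhibitor concentrations in 50 mM Tris-HCl pH 7.4. N-Cbz-Phe-His-Leu then added to a final 0.05 mM. Reaction ran 15 min and was stopped with 2 M NaOH. His-Leu measured fluorimetrically (ex 365, em 495 nm) against a His-Leu calibration curve. IC50 by log probit of five concentrations, mean ± SEM of three independent experiments.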
T1 sequence (P12821 whole entry): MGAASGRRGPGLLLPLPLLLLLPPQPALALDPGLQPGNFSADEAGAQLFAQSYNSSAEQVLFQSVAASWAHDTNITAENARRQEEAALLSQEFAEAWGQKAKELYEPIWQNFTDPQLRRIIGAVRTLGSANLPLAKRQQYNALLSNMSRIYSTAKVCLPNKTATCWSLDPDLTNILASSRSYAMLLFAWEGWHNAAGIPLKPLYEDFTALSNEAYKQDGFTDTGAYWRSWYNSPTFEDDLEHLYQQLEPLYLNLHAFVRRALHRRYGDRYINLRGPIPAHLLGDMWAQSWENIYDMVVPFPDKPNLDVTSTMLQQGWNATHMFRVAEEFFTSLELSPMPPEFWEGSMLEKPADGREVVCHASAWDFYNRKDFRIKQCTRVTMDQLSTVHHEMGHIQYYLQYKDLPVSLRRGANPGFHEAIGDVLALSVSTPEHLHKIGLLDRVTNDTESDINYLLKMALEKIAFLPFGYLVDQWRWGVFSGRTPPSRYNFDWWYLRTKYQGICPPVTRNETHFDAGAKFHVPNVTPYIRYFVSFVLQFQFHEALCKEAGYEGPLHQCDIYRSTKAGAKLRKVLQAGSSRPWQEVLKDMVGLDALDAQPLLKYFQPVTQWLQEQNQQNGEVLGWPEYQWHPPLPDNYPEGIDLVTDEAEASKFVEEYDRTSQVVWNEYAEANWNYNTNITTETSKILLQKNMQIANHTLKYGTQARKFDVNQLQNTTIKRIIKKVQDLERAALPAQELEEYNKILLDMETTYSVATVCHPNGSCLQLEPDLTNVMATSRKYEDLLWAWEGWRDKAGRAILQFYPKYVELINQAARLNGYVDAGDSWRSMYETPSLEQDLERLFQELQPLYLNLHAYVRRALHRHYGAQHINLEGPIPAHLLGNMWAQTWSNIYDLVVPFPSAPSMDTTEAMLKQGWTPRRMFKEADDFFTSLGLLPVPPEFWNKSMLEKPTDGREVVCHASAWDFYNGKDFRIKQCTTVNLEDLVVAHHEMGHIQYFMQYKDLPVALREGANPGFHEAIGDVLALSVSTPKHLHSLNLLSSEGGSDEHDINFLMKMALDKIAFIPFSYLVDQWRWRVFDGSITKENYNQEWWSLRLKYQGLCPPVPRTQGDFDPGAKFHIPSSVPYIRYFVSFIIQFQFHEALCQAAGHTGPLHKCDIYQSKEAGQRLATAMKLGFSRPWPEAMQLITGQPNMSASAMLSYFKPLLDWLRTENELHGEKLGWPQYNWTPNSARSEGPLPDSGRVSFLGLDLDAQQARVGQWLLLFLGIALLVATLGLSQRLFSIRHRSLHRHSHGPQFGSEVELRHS

In assay [2] the target is T2, Neprilysin (Oryctolagus cuniculus, UniProt P08049).
T2 sequence (P08049 whole entry): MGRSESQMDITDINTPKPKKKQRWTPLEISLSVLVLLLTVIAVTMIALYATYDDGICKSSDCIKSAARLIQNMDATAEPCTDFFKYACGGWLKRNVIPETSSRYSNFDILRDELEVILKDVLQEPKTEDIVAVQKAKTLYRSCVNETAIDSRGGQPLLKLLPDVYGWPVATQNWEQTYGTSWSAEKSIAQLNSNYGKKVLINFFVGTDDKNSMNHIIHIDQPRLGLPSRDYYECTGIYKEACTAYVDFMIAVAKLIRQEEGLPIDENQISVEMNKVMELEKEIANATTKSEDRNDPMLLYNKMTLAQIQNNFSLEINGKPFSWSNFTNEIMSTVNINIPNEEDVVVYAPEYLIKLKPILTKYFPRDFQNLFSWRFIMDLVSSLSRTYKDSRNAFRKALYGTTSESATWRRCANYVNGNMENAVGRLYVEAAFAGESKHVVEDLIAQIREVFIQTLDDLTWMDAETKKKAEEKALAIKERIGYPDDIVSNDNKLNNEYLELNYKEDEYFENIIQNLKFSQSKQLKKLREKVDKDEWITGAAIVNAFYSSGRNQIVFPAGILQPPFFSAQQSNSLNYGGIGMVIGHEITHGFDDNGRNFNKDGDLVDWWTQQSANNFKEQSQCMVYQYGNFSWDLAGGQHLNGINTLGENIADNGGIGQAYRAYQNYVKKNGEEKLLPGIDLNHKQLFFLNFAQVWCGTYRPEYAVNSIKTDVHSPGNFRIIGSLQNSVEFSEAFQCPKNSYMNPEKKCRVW
Nature of the assay: Inhibitory concentration was evaluated by Inhibiting 50% of Neutral endopeptidase enzyme (NEP) activity using 20 nM [3H]D-Ala2-Leu-enkephalin as substrate. A digest of the protocol: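 NEP purified to homogeneity from rabbit kidney, final 1 pmol/100 μL. Preincubated 15 min at 25 °C with or without increasing inhibitor concentrations in 50 mM Tris-HCl pH 7.4. [3H]-D-Ala2-Leu-enkephalin added to a final 20 nM. Stopped after 30 min with 0.5 M HCl. Tritiated metabolites separated on polystyrene beads. IC50 by log probit of five concentrations, mean ± SEM of three independent experiments.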

The target in assay [3] is T1, Angiotensin-converting enzyme. Nature of the assay: Inhibitory concentration was evaluated by Inhibiting 50% of Angiotensin I converting enzyme activity using 50 uM N-Cbz-Phe-His-Leu as substrate.
The target is the same in assay [4]. As to the kind of experiment: Inhibitory concentration was evaluated by inhibiting 50% of Angiotensin I Converting Enzyme activity using 50 micro M N-Cbz-Phe-His-Leu as substrate. In outline: as §1

Consider `CC(C)CC(S)C(Cc1ccccc1)C(=O)NC(Cc1ccc(O)cc1)C(=O)O` (stereo not given), for which the values for the half-maximal inhibitory concentration (IC50) in assay [1] and in assay [2] were 710 nM and 26 nM, respectively.

With `CC(C)C(C(=O)NC(Cc1ccc(O)cc1)C(=O)O)C(S)CCc1ccccc1` (stereo not given), the IC50 (as a rule, the concentration that inhibits the measured activity by half) in assay [1] is 4500 nM; in assay [2] it was 53 nM.

For `CCC(C)C(NC(=O)C(Cc1ccccc1)C(C)S)C(=O)NC(Cc1ccc(O)cc1)C(=O)O` (stereo not given), the figures for the IC50 in assay [3] and in assay [2] were 300 nM and 380 nM, respectively.

Turning to `CC(C)CC(S)CC(=O)NC(Cc1ccccc1)C(=O)O` (stereo not given), the IC50 in assay [1] was determined as 10000 nM; in assay [2], 37 nM.

As for `CC(C)CC(S)[C@H](Cc1ccccc1)C(=O)N[C@@H](C)C(=O)O` (stereo not given in full), the IC50 was determined as 4000 nM in assay [1] and 40 nM in assay [2].

With `CCCCC(NC(=O)C(Cc1ccccc1)C(C)S)C(=O)NC(Cc1ccc(O)cc1)C(=O)O` (stereo not given), the IC50 was determined as 6100 nM in assay [3] and 50 nM in assay [2].

On to `CC(C)C[C@@H](S)[C@H](Cc1ccccc1)C(=O)N[C@@H](C)C(=O)O`, for which the figures for the 50% inhibitory concentration (IC50) in assay [1] and in assay [2] were 5000 nM and 20 nM, respectively.

Regarding `O=C(O)C(Cc1ccc(O)cc1)NC(=O)C(Cc1ccccc1)C(S)CCc1ccccc1` (stereo not given), the IC50 is 1600 nM in assay [1] and 180 nM in assay [2].

Turning to `CC(C)C(NC(=O)C(Cc1ccccc1)C(C)S)C(=O)NC(Cc1ccc(O)cc1)C(=O)O` (stereo not given), the values for the IC50 in assay [3] and in assay [2] were 1300 nM and 320 nM, respectively.

`CC(C)C[C@H](S)[C@H](Cc1ccccc1)C(=O)N[C@@H](C)C(=O)O`: the results for the IC50 in assay [1] and in assay [2] were 10000 nM and 35 nM, respectively.

Regarding `CC(C)C[C@H](S)[C@@H](Cc1ccccc1)C(=O)N[C@@H](C)C(=O)O`, the IC50 amounted to 16100 nM in assay [4] and 3.6 nM in assay [2].

`CC(S)C(Cc1ccccc1)C(=O)NCC(=O)O` (stereo not given): the IC50 in assay [3] was determined as 11000 nM; in assay [2], 50 nM.

For the compound `CC(C)CC(S)CC(=O)NC(Cc1ccccc1)C(=O)NC(Cc1ccc(O)cc1)C(=O)O` (stereo not given), the IC50 in assay [3] came to 2800 nM; in assay [2], 50 nM.

In the case of `CC(NC(=O)C(Cc1ccccc1)C(S)CCc1ccccc1)C(=O)O` (stereo not given), the results for the IC50 in assay [1] and in assay [2] were 4000 nM and 44 nM, respectively.

In the case of `CC(C)CC(S)C(Cc1ccccc1)C(=O)NC(C)C(=O)O` (stereo not given), the IC50 amounted to 12000 nM in assay [1] and 14 nM in assay [2].
